Screens: PubChem BioAssay, several laboratories
Rad51 HR inh – human RAD51 strand exchange inhibitors, primary screen, biochemical, fluorescence | 200,000 compounds, 0.085% hits | DNA repair protein RAD51 homolog 1 (Homo sapiens), Q06609 | AID 1385, 2008 | hRad51 DNA strand exchange, fluorescence dequenching | inhibition, % at 10 µM;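 active means inhibition above 40% at the single screening dose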
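Assay system: Human Rad51 nucleoprotein filaments preassembled on unlabelled ssDNA | Reagent: Donor/quencher-labelled 47-bp dsDNA substrate | Doses: One concentration, 10 µM final | Times: 37 °C 15-min filament assembly, 30-min compound preincubation, 15-min exchange | Technique: Fluorescein emission 520 nm, excitation 485 nm | Benchmarks: Plate control and blank wells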
Autophagy HCS – autophagy modulators in MEF cells, primary screen, imaging, high-content, MEF GFP-LC3. AID 463193, 2010. MEF GFP-LC3 puncta imaging; test concentration mostly 10 µM. calls only at 10 µM (by protocol). 190,000 compounds, 0.98% hits;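 active means percentage of spot-positive cells more than 3 SD above its plate mean, without a fluorescence outlier flag or 80% toxicity; inconclusive means no clear call, values can overlap the other calls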
KCC2 mod – KCC2 cotransporter modulators, thallium flux, primary screen, cell-based, HEK293 KCC2, FluoZin-2 fluorescence, MLSMR; Solute carrier family 12 member 5 (Homo sapiens), Q9H2X9; KCC2 cells, thallium flux FluoZin-2 fluorescence; B-score of Tl+ flux slope (higher = more flux/activation; lower = inhibition) at 10 µM; 190,000 compounds, 2.2% hits; AID 1456, 2008;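 active means thallium flux slope and its plate-corrected score both differing from the plate sample mean at a set confidence after two filtering rounds, in either direction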;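 further: slope of fluorescence scaled to starting intensity during 10 to 20 s after thallium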
Target sequence (Q9H2X9 whole entry, looked up): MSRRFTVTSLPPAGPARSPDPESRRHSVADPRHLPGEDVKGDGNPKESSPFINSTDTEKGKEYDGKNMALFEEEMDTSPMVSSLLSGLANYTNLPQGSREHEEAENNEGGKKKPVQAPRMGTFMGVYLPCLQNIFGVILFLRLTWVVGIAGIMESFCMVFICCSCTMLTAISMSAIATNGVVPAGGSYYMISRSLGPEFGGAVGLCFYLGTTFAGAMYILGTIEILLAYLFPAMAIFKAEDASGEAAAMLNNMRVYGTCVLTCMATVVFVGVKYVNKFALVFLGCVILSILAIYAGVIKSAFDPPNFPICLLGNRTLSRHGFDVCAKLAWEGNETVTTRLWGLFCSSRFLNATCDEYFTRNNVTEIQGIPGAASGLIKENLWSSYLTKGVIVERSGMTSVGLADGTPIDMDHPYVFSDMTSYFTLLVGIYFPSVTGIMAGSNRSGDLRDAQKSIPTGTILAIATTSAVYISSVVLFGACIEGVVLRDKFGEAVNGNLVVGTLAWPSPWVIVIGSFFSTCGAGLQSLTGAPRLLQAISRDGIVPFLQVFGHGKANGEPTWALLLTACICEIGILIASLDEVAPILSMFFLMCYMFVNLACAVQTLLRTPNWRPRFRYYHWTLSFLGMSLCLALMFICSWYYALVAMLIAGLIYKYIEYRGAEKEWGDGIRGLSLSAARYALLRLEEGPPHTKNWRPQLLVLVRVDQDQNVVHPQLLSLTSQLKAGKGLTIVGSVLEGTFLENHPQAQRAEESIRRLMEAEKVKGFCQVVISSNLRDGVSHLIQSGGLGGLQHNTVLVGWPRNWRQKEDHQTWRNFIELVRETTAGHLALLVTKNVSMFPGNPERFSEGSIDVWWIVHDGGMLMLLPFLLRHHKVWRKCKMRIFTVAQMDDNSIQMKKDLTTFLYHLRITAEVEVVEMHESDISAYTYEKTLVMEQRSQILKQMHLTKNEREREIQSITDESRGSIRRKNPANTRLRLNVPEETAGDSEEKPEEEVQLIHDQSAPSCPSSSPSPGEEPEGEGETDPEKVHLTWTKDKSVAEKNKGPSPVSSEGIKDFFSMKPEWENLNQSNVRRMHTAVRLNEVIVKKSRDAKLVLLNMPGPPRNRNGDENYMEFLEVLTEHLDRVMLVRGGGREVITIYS
WT yeast gro inh – growth inhibition of WT strain, primary screen, mitochondrial fusion inhibitor project, WT and mutant strains, chemical genetic; inhibition, % at 10 µM; mitochondrial fusion phenotypic screen; AID 1362, 2008; 190,000 compounds, 2.1% hits; in the data active means inhibition above about 58%; tested in S. cerevisiae
Insulin prom up – insulin promoter activators in MIN6 cells, imaging, high-content screening, mouse beta cells. MIN6 insulin promoter-GFP reporter; stronger effect = higher value. z-score at 5 µM. 190,000 compounds, 0.3% hits. AID 1625, 2009;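 active means z-score above 3 at 5 µM with at least 500 cells counted in the well; inconclusive means wells under 500 cells, flagged as cytotoxic or low count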
SKKanGAS inh – S. pyogenes SKKanGAS growth inhibitors in kanamycin, primary screen, streptokinase expression inhibitor project, SKKanGAS strain, BacTiter-Glo luminescence; 6 h; inhibition, % at 7.5 µM; 300,000 compounds, 1.3% hits; AID 1662, 2009;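 active means mean replicate score, as percent of positive control median, at least 50; inconclusive means mean below 50 but one replicate at or above 50; inactive means mean and every replicate below 50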;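 further: strain carries kanamycin resistance gene driven by streptokinase promoter and grows in 40 µg/ml kanamycin; loss of luminescence reflects streptokinase promoter inhibition or plain growth inhibition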
KCC2 secondary – KCC2 modulators in sodium-free buffer, confirmation, cell-based, HEK293 KCC2, thallium flux, secondary assay. shares compounds with KCC2 mod. normalised thallium flux (F/F0 slope) at 10 µM. FluoZin2 fluorescence; stronger effect = higher value. AID 1713, 2009. 3,700 compounds, 15% hits;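 active means thallium flux slope above the same plate's solvent-only control mean plus 3 SD; inconclusive means the two replicate wells disagree; inactive means no significant difference from solvent-only control wells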
KCC2 bumet counter – thallium flux persisting under bumetanide in KCC2 cells, confirmation, counter-screen for KCC2 modulator project, cell-based, HEK293 KCC2, FluoZin2, secondary assay 3. shares compounds with KCC2 mod. HEK293-KCC2 + bumetanide/ouabain; stronger effect = higher value. normalized thallium flux at 10 µM. 3,700 compounds, 49% hits. AID 1714, 2009;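 active means thallium entry rate above the same plate's blocked-transporter control wells by more than 3 SD; inconclusive means the two repeat wells disagree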;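 further: raw slope of fluorescence over initial fluorescence between 10 and 20 s after thallium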
KCC2 secondary2 – KCC2 modulators without ouabain present, confirmation, cell-based, HEK293 KCC2, thallium flux, FluoZin2, secondary assay 2; 3,700 compounds, 23% hits; shares compounds with KCC2 mod; AID 1715, 2009; normalized thallium flux at 10 µM; thallium flux FluoZin2 fluorescence; actives lie on both sides; F/F0 rise rate, 10–20 s post-thallium;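 active means thallium flux slope more than 3 SD above or below the plate's solvent-only control mean, mostly below; inconclusive means the two repeat wells disagreed; inactive means no significant shift from solvent-only controls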
HEK counter1 – thallium flux modulation in parental HEK cells, confirmation, counter-screen for KCC2 modulator project, cell-based, counterscreen 1 | shares compounds with KCC2 mod | HEK293 parental cells, thallium flux FluoZin2, ouabain; baseline-ratio fluorescence slope, 10–20 s after thallium | thallium flux rate (normalised fluorescence) at 10 µM | 3,700 compounds, 46% hits;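 active means thallium flux rate significantly above the same plate's solvent-only control wells, beyond their mean plus 3 SD; inconclusive means the two replicate wells gave conflicting results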
KCC2 ouabain – KCC2 inhibitors and activators, ouabain retest, confirmation, HEK-KCC2 cells; 3,700 compounds, 48% hits; HEK293-KCC2, thallium flux FluoZin2 fluorescence; bidirectional: low = inhibitor, high = activator; raw Tl+ flux slope (below DMSO = inhibition, above = activation) at 10 µM; shares compounds with KCC2 mod;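 active means thallium flux slope beyond 3 SD from same-plate DMSO control mean in most replicates, usually higher, sometimes lower; inconclusive means repeat tests gave conflicting results; inactive means no significant difference from controls in most replicates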;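 further: slope of initial-normalized fluorescence between seconds 10 and 20 after thallium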
HEK293 Tl flux2 – native HEK Tl+ uptake effects, second counter-screen – HEK cells, counterscreen 2, counter-screen for KCC2 modulator project, confirmation; AID 1718, 2009; HEK293 parental, thallium flux FluoZin-2 fluorescence slope; shares compounds with KCC2 mod; 3,700 compounds, 33% hits; thallium flux slope at 10 µM;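 active means thallium flux slope above the same plate's solvent-control mean plus 3 SD in both duplicate wells; inconclusive means duplicate wells that disagreed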;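 further: run without ouabain in cells lacking the KCC2 cotransporter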
Each line names hits and unclear results; the compound was inactive in the other large screens (follow-up assays come after a bar, where shown). Compounds with a hit are over-represented: about 4.2% of the library has one in this group of screens.

Cc1oc(-c2cc(F)ccc2F)nc1CN1CCN(c2cnccn2)CC1	KCC2 mod -5.04 (no result: Rad51 HR inh) | KCC2 secondary inactive | KCC2 bumet counter inactive | KCC2 secondary2 inactive | HEK counter1 inactive | KCC2 ouabain inactive | HEK293 Tl flux2 inconclusive
COc1ccccc1/C=N/NC(=Nc1ccc(C)cc1)c1nc2ccccc2s1	none (no result: Rad51 HR inh)
CN(C)S(=O)(=O)c1cccc(NC(=O)c2cc3c(cc2Cl)N2CCCCCC2=NS3(=O)=O)c1	KCC2 mod -4.51 | KCC2 secondary inactive | KCC2 bumet counter inactive | KCC2 secondary2 0.0226 | HEK counter1 inactive | KCC2 ouabain 0.0137 | HEK293 Tl flux2 inactive
CCn1c(SCC#N)nc2c(c1=O)C1(CCCC1)Cc1ccccc1-2	KCC2 mod 16.8 (no result: SKKanGAS inh) | KCC2 secondary 0.0148 | KCC2 bumet counter 0.0576 | KCC2 secondary2 inactive | HEK counter1 inconclusive | KCC2 ouabain 0.0395 | HEK293 Tl flux2 inconclusive
Cc1cc(-c2nc3cccnc3s2)ccc1NS(=O)(=O)c1ccc2c(c1)OCCO2	KCC2 mod -3.86 (no result: Insulin prom up) | KCC2 secondary inactive | KCC2 bumet counter inactive | KCC2 secondary2 inactive | HEK counter1 inactive | KCC2 ouabain inactive | HEK293 Tl flux2 inactive
CCOC(=O)c1cc2c(ccn2-c2ccc(F)cc2)n1CC(=O)NC(C)(C)C	KCC2 mod -5.55 | KCC2 secondary inactive | KCC2 bumet counter inactive | KCC2 secondary2 0.0241 | HEK counter1 inactive | KCC2 ouabain 0.0171 | HEK293 Tl flux2 inactive
CCC1=NN2C(=N)/C(=C\c3cccn3-c3c(C)cccc3C)C(=O)N=C2S1	KCC2 mod 9 | KCC2 secondary inconclusive | KCC2 bumet counter 0.028 | KCC2 secondary2 inactive | HEK counter1 0.032 | KCC2 ouabain 0.03 | HEK293 Tl flux2 0.015
CCOc1ccc(/C=N/NC(=O)CNC(=O)c2ccc(S(=O)(=O)N3CCOCC3)cc2)cc1	none
CSc1nc2ncc3c(n2n1)CC(C)(C)CC3=O	none
Cc1ccc2[nH]c(C)c(/C=N/Nc3nc4ccccc4s3)c2c1	none
CSc1nc(N)c(NC(=O)c2ccc(Br)o2)c(=O)[nH]1	none (no result: Rad51 HR inh, Autophagy HCS, KCC2 mod, WT yeast gro inh, Insulin prom up)
COc1ccccc1-c1nc(S(=O)(=O)c2ccccc2)c(N2CCOCC2)o1	none (no result: Rad51 HR inh, Autophagy HCS, KCC2 mod, WT yeast gro inh, Insulin prom up)
CCOC(=O)N/N=C/c1ccc(N(CC)CC)cc1O	none (no result: Rad51 HR inh)
Cc1ccc(C)c(NC(=O)CSc2nnc([C@@H](N)Cc3ccccc3)o2)c1	KCC2 mod -4.3 | KCC2 secondary inactive | KCC2 bumet counter inactive | KCC2 secondary2 inconclusive | HEK counter1 inactive | KCC2 ouabain 0.014 | HEK293 Tl flux2 inconclusive
COCCn1c(-c2ccc(Cl)cc2Cl)nc2c(c(=O)c3ccccc3n2C)c1=O	Autophagy HCS active, KCC2 mod -3.37 | KCC2 secondary inactive | KCC2 bumet counter inactive | KCC2 secondary2 0.0238 | HEK counter1 inconclusive | KCC2 ouabain 0.0133 | HEK293 Tl flux2 inactive
O=C(Oc1cc(-c2ccccc2)no1)c1ccc(Cl)cc1	KCC2 mod -5.5 (no result: Rad51 HR inh) | KCC2 secondary inactive | KCC2 bumet counter inactive | KCC2 secondary2 inactive | HEK counter1 inactive | KCC2 ouabain inactive | HEK293 Tl flux2 inactive
O=C(NNC(=S)Nc1cccc(Cl)c1)c1ccccc1OC(F)F	KCC2 mod 6.4 | KCC2 secondary inactive | KCC2 bumet counter 0.033 | KCC2 secondary2 inactive | HEK counter1 0.017 | KCC2 ouabain 0.036 | HEK293 Tl flux2 0.012
Cc1ccc(C(=O)NNC(=O)CCCCC(=O)NNC(=O)c2ccc(C)cc2)cc1	none (no result: Rad51 HR inh, Autophagy HCS, KCC2 mod, WT yeast gro inh, Insulin prom up)
CN(C(=O)/C=C/c1ccc(F)cc1)C1CCCCC1	none (no result: Rad51 HR inh, Autophagy HCS, KCC2 mod, WT yeast gro inh, Insulin prom up)
COc1ccc(C2CC3(CC(C)(C)NC(SC)=N3)Oc3cc(O)cc(C)c32)cc1 (centres undefined)	none
COc1cc(/C=N\NC(=O)CNC(=O)C2COc3ccccc3O2)ccc1O (centres undefined)	none
COc1cc2c(cc1OC)CN(C(=S)NC(=O)c1ccccc1)CC2	KCC2 mod 22.7 | KCC2 secondary 0.026 | KCC2 bumet counter 0.0497 | KCC2 secondary2 inconclusive | HEK counter1 0.0311 | KCC2 ouabain 0.0334 | HEK293 Tl flux2 0.0317
CN1/C(=C\C=C2/SC(=S)N(CC(=O)O)C2=O)C(C)(C)c2ccccc21	none
COC(=O)[C@H](CCSC)NC(=O)Nc1cccc(Br)c1	none (no result: Autophagy HCS, WT yeast gro inh)
CN(C1CCS(=O)(=O)C1)S(=O)(=O)c1cccc2nsnc12 (centres undefined)	none (no result: KCC2 mod) | KCC2 secondary inactive | KCC2 bumet counter inactive | KCC2 secondary2 inactive | HEK counter1 inactive | KCC2 ouabain inactive | HEK293 Tl flux2 inactive
C=C(C)C1CC=C(C)/C(=N\NC(=S)Nc2ccc(C)cc2)C1 (centres undefined)	KCC2 mod 4.62, WT yeast gro inh 60.7 | KCC2 secondary inactive | KCC2 bumet counter 0.0222 | KCC2 secondary2 inactive | HEK counter1 0.0119 | KCC2 ouabain 0.0402 | HEK293 Tl flux2 0.0112
COc1ccc(C(=O)Nc2cccc(/C=C(\CCC(=O)O)c3nc4ccccc4s3)c2)cc1	KCC2 mod -3.8, SKKanGAS inh 52 (no result: Autophagy HCS, WT yeast gro inh) | KCC2 secondary inactive | KCC2 bumet counter inconclusive | KCC2 secondary2 0.024 | HEK counter1 inactive | KCC2 ouabain 0.013 | HEK293 Tl flux2 inconclusive
O=C(NC(=S)Nc1ccc(N2CCOCC2)cc1)c1cncc(Br)c1	KCC2 mod 5.5 (no result: Rad51 HR inh) | KCC2 secondary inactive | KCC2 bumet counter 0.0186 | KCC2 secondary2 inactive | HEK counter1 inconclusive | KCC2 ouabain 0.026 | HEK293 Tl flux2 inactive
CCCn1c(SCC(=O)NCc2ccc(F)cc2)n[nH]c1=O	none
